# Assay outcomes deposited in PubChem BioAssay by The Scripps Research Institute Molecular Screening Center.
# PAFAH2 inh: PAFAH2 enzyme inhibitors, primary screen, biochemical, fluorescence polarization, human | recombinant PAFAH2, FP-rhodamine activity probe | inhibition, % at 3.39 µM | 0.99% of 340,000 active;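 active = inhibition above the mean over all tested compounds plus 3 SD, cut at about 30% in these data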;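 also: inhibitors block probe labeling of enzyme so polarization drops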
# pPAFAH inh: pPAFAH enzyme inhibitors, primary screen, biochemical, fluorescence polarization, human; Platelet-activating factor acetylhydrolase (Homo sapiens), Q13093; recombinant pPAFAH, FP-rhodamine probe fluorescence polarization; inhibition, % at 3.39 µM; 1.5% of 330,000 active;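 active = inhibition above the mean inhibition across the screen plus 3 SD, cut at about 25% in these data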;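 also: inhibitors block binding of the rhodamine activity-based probe so polarization drops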
# Target sequence (Q13093 whole entry, looked up): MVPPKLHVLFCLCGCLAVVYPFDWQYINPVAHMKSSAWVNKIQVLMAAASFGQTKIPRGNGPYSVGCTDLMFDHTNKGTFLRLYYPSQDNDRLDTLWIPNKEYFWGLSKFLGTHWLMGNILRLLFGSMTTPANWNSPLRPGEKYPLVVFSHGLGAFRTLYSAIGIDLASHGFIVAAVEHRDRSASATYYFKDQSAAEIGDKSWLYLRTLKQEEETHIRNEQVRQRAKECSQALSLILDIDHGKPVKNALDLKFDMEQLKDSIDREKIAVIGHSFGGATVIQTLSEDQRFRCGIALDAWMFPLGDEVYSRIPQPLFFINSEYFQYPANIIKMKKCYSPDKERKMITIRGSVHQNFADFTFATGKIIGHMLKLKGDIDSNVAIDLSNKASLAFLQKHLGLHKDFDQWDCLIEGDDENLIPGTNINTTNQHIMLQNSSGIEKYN
# PAFAH1B3 inh: PAFAH1B3 enzyme inhibitors, primary screen, biochemical, fluorescence polarization, human; AID 492972, 2010; 0.28% of 340,000 active; Platelet-activating factor acetylhydrolase IB subunit alpha1 (Homo sapiens), Q15102; recombinant PAFAH1B3, FP-rhodamine probe; inhibition, % at 3.39 µM;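 active = inhibition above the screen-wide average of all tested compounds plus 3 SD, cut at about 25% in these data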
# Target sequence (Q15102 whole entry, looked up): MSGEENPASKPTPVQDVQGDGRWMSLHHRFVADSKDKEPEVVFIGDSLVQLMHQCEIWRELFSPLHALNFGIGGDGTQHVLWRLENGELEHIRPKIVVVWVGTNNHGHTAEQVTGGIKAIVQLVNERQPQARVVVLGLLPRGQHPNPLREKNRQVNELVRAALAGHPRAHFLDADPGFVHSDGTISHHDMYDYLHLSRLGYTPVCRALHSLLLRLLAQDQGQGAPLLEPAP
# PAFAH1B2 FP inh: PAFAH1B2 enzyme inhibitors, primary screen, biochemical, fluorescence polarization, human; recombinant PAFAH1B2, FP-rhodamine activity probe; inhibition, % at 3.39 µM; 1.2% of 340,000 active;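 active = inhibition above the mean of all tested compounds plus 3 SD, cut at about 24% in these data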
# IMP-1 inhibitor: IMP-1 metallo-beta-lactamase inhibitors, primary screen, biochemical, epi-absorbance readout, Pseudomonas aeruginosa enzyme; metallo-beta-lactamase IMP-1 (Pseudomonas aeruginosa); 0.45% of 290,000 active; AID 1556, 2009; inhibition, % at 5.6 µM; purified IMP-1, nitrocefin hydrolysis, epi-absorbance fluorescence;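 active = inhibition above the mean plus 3 SD of all compounds in the same screening run, cut at about 4.5% in these data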
#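 Assay system: purified recombinant IMP-1 beta-lactamase. Input: IMP-1 0.2 nM before substrate addition. Buffer or medium: Zinc- and detergent-supplemented HEPES buffer, pH 7.1. Schedule: 25 °C, 15 min preincubation, 25 min reaction. Signal: Epi-absorbance fluorescence, 480 nm excitation, 530 nm emission. Evaluation: percent inhibition from optical density relative to buffer-blank wells.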
# VIM-2 inhibitor: VIM-2 metallo-beta-lactamase inhibitors, primary screen, biochemical, epi-absorbance readout, Pseudomonas aeruginosa enzyme. inhibition, % at 5.6 µM. purified VIM-2, nitrocefin hydrolysis, epi-absorbance fluorescence. 0.89% of 290,000 active;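 active = inhibition above the mean of all tested compounds plus 3 SD, cutoff set per screening run, cut at about 7.5% in these data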;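 also: red hydrolysis product quenches plate fluorescence so inhibitors raise well fluorescence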
# Numbers stand for hits; – = inactive; · = no result shown. Sampled rows, rich in hits. Any-hit rate of the full collection: about 3.6%.
SMILES,PAFAH2 inh,pPAFAH inh,PAFAH1B3 inh,PAFAH1B2 FP inh,IMP-1 inhibitor,VIM-2 inhibitor
Nc1c(C(=O)OCC(=O)Nc2cccc([N+](=O)[O-])c2)[nH]c(=O)[nH]c1=O,–,25.3,–,–,·,·
CN(C)S(=O)(=O)c1ccc(NC(=O)CSc2nc3ccccc3n2-c2ccccc2)cc1,–,–,–,–,–,–
N/C(=N\S(=O)(=O)c1cccs1)c1ccccc1,–,–,–,–,–,–
CCCOc1cccc(C(=O)Nc2ccc3c(c2)OCCO3)c1,–,–,–,–,–,–
C#CCN(Cc1ccco1)C(=O)c1ccc(OC2CCN(Cc3ccccn3)CC2)cc1,–,–,–,–,–,–
CC1CC(NC(=O)C2(C)CC2(Cl)Cl)CC(C)(C)C1 (configuration not stated),–,–,–,26.0,–,–
CN(Cc1ccc(F)cc1)C(=O)c1cccc(S(=O)(=O)NCc2ccccc2)c1,–,–,–,25,·,·
CC(=O)c1cccc(Nc2nc(-c3ccccc3)nc3ccccc23)c1,–,–,–,–,–,–
CCOC(=O)c1c(NC(=O)C2C3C=CC(C3)C2C(=O)O)sc2c1CCCC2 (configuration not stated),–,–,–,–,–,–
CC(=O)Nc1nnc(S(=O)(=O)N2CCN(c3ccc([N+](=O)[O-])cc3Cl)CC2)s1,–,–,–,–,–,–
CCc1ccc(NC(=O)COC(=O)CC2CCCC2)cc1,76,26,–,–,·,·
O=C(COC(=O)c1ccc(N2CCOCC2)c([N+](=O)[O-])c1)Nc1ccc2c(c1)OCO2,–,–,–,–,–,–
CCOC(=O)CSc1nnc(NC(=O)CN2CCN(C=O)CC2)s1,–,–,–,52.0,–,–
O=C(CNC(=O)c1ccccc1)OCc1nnc(-c2ccc(Cl)cc2)o1,–,–,–,–,–,–
COc1ccc(NS(=O)(=O)c2cccc(C(=O)NCC(c3ccco3)N3CCCCC3)c2)cc1 (configuration not stated),–,31,–,–,·,·
CCOC(=O)N1CCc2cc(OC)c(OC)c3c2c1cc1cc(OC)c(OC)cc13,–,·,–,–,·,·
COc1ccc2oc(C(=O)OCC(=O)N3CCCCC3)c(C)c2c1,–,–,–,–,·,·
Cc1cccc(NC2=C/C(=N/S(=O)(=O)c3cccs3)c3ccccc3C2=O)c1,–,–,64.4,–,–,–
Cc1ccc(S(=O)(=O)N2CC(O)C[C@H]2C(=O)OCC(=O)Nc2ccc(N3CCCCC3)cc2)cc1C (some centres not stated),–,24.8,–,–,·,·
COc1ccc(C(=O)O)cc1NC(=S)NC(=O)/C=C/c1ccc(C(C)C)cc1,–,–,–,–,–,–
Cc1ccc(S(=O)(=O)N2CCN(C(=O)COC(=O)COc3ccc(Br)cc3)CC2)c(C)c1,–,·,–,–,·,·
O=C(O)c1ccccc1/C=N/Nc1ccc(S(=O)(=O)N2CCCC2)cc1[N+](=O)[O-],–,–,–,–,–,–
Cc1cccc(NS(=O)(=O)c2csc(C(N)=O)c2)c1C,–,27,–,–,–,–
Oc1ccc(CNc2ccc(F)cc2)c2cccnc12,–,–,–,–,–,–
COc1ccccc1C(=O)OCC(=O)Nc1ccc(OC(F)F)cc1,48,28,–,–,–,–
SMILES,PAFAH2 inh,pPAFAH inh,PAFAH1B3 inh,PAFAH1B2 FP inh,IMP-1 inhibitor,VIM-2 inhibitor
COC(=O)c1c(NC(=O)c2ccco2)sc(C(=O)N(C)C)c1C,–,–,–,–,–,12
Cc1occc1C(=O)NNC(=O)c1ccc(S(=O)(=O)N(C)C)cc1,–,–,–,–,·,·
COCCn1c(C)cc(C2=NNC(=Nc3ccc(Cl)cc3Cl)SC2)c1C,–,–,–,–,–,–
O=C(CSc1nc2ccccc2c(=O)[nH]1)NCc1ccc(Cl)cc1,–,–,–,–,–,–
CC1(OC(=O)c2cccs2)C(=O)C=C2C=C(c3ccsc3)OC=C2C1=O (configuration not stated),·,56,·,·,·,·
CC(C(=O)Nc1ccccc1F)N1CCN(C)CC1 (configuration not stated),·,–,·,·,–,–
O=C(CN1C(=O)S/C(=C\c2ccc(Cl)cc2)C1=O)NNC(=O)c1ccccc1O,–,29.1,–,–,–,–
CC1(C)NC(=O)N(CC(=O)OCC(=O)NC(=O)c2ccccc2)C1=O,–,–,–,–,·,·
O=C(Cn1nc(Cc2cccnc2)c2ccccc2c1=O)Nc1ccccc1F,–,25.5,–,–,–,–
CSC[C@@H]1NC(=S)N(c2ccc(C)cc2)C1=O,–,–,49,27,–,–
Cc1ccc(C)c(N2CCN(C(=O)c3ccc(Cn4c(=S)[nH]c5ccc(N6CCOCC6)cc5c4=O)cc3)CC2)c1,–,27.0,–,–,–,–
O=C(Nc1ccc(-c2cnco2)cc1)c1ccc(Cl)cc1,·,28.5,·,·,–,–
O=C(Nc1ccc2c(c1)CCC2)Nc1ccc2c(c1)OCO2,–,25,–,–,–,–
NC(=S)N/N=C/c1ccc(-c2ccc(SC(F)F)cc2)o1,–,27.1,–,–,–,–
CCOc1ccc2[nH]c(C)c(CN3CCN(CC)CC3)c(=O)c2c1,–,–,–,–,5.2,–
Cc1ccc(S(=O)(=O)Nc2cc(C)c(O)c(S(=O)(=O)c3ccc(C)cc3)c2)cc1,–,–,–,34,–,–
COc1ccc(OCc2cccc(C(=O)O)c2)cc1,–,–,–,25,·,·
Oc1ccc(N=C/C=C/c2cccc(Br)c2)cc1-c1nc2ccccc2s1,–,37.2,–,–,–,–
CCc1ccc(CN(Cc2cccnc2)C(=O)/C=C/c2ccc(OC)cc2)cc1,–,–,–,–,–,–
CCOC(=O)CSc1nnc(NC(=O)CCc2ccccc2)s1,–,–,–,–,–,–
O=Cc1ccc(C(=O)OCC(=O)NC(=O)Nc2ccccc2F)cc1,–,–,–,–,·,·
O=C(COC(=O)c1ccccc1O)Nc1ccc2ccccc2c1,–,–,–,–,·,·
CCN(CC(=O)Nc1c(F)cccc1F)C(=O)c1ccc(N2CCCC2)c([N+](=O)[O-])c1,–,–,–,–,·,·
Cc1ccc(NC(=O)CSc2nnc3ccc(-c4ccncc4)nn23)cc1,–,·,–,–,·,·
CC(C)C(OC(=O)c1nsc(Cl)c1Cl)C(=O)NCc1ccccc1 (configuration not stated),–,26,–,–,–,–
Oc1ccc(Br)cc1C=Nc1ccc2c3c(cccc13)CC2,–,28,–,–,–,–
COc1cc(/C=C(\C#N)c2nc3ccc(C)cc3[nH]2)cc([N+](=O)[O-])c1O,38,·,–,33,–,–
CSC1=NSC2=NC(=O)/C(=C/c3coc4ccccc4c3=O)C(=N)N12,–,–,–,–,–,–
